In ChEMBL document CHEMBL1138567, “Regioselective synthesis and antimicrobial screening of novel ketocarbazolodispiropyrrolidine derivatives” (2009):

Each compound was assayed on Salmonella enterica subsp. enterica serovar Typhi str. CT18 (assay: Antimicrobial activity against Salmonella typhi at 50 ug/ml after 24 hrs by agar diffusion method). Conditions: read-out: IZ.
Format: functional
How it was run: (§1)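 Agar well diffusion: about 9 ml nutrient agar in 9 cm Petri plates, seeded with the test organism. Wells cut with a cork borer and loaded with test compound at 25–100 per ml; tetracycline as control. Plates incubated 24 h at 37 °C. Read-out is the average diameter of the inhibition zone around each well, in mm.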

Compared with `CN1C[C@@H](c2ccc([N+](=O)[O-])cc2)[C@@]2(CCc3c([nH]c4ccccc34)C2=O)[C@]12C(=O)Nc1ccccc12`, `COc1ccc([C@@H]2CN(C)[C@@]3(C(=O)Nc4ccccc43)[C@]23CCc2c([nH]c4ccccc24)C3=O)cc1` is lower in zone of inhibition at 50 µg/mL: 16 mm for the first, 14 mm for the second.

`CN1C[C@@H](c2ccc(Br)cc2)[C@@]2(CCc3c([nH]c4ccccc34)C2=O)[C@]12C(=O)c1cccc3cccc2c13` was tested, and the zone of inhibition at 50 µg/mL was 14 mm.

What follows are compounds tested on Salmonella enterica subsp. enterica serovar Typhi str. CT18 (assay: Antimicrobial activity against Salmonella typhi at 75 ug/ml after 24 hrs by agar diffusion method). Conditions: read-out: IZ.
Format: functional
How it was run: as §1

`CN1C[C@@H](c2ccc([N+](=O)[O-])cc2)[C@@]2(CCc3c([nH]c4ccccc34)C2=O)[C@]12C(=O)Nc1ccccc12` and `COc1ccc([C@@H]2CN(C)[C@@]3(C(=O)Nc4ccccc43)[C@]23CCc2c([nH]c4ccccc24)C3=O)cc1` are the same in zone of inhibition at 75 µg/mL: 18 mm for the first, 18 mm for the second.

With `CN1C[C@@H](c2ccc(Br)cc2)[C@@]2(CCc3c([nH]c4ccccc34)C2=O)[C@]12C(=O)c1cccc3cccc2c13` the zone of inhibition at 75 µg/mL was 21 mm.

These compounds were tested on Staphylococcus aureus (assay: Antimicrobial activity against Staphylococcus aureus at 75 ug/ml after 24 hrs by agar diffusion method). Conditions: read-out: IZ.
Format: functional
How it was run: (§2)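 Agar well diffusion: petri plates (9 cm) with about 9 ml nutrient agar, seeded with the test organism. Wells cut with a cork borer and loaded with test compound at 25, 50, 75 or 100 per ml; tetracycline as control. Incubated 37 °C for 24 h; average inhibition-zone diameter around wells measured (mm).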

First: CN1C[C@@H](c2ccc([N+](=O)[O-])cc2)[C@@]2(CCc3c([nH]c4ccccc34)C2=O)[C@]12C(=O)Nc1ccccc12
Second: COc1ccc([C@@H]2CN(C)[C@@]3(C(=O)Nc4ccccc43)[C@]23CCc2c([nH]c4ccccc24)C3=O)cc1
The zone of inhibition at 75 µg/mL of the first is lower: 14 mm for the first, 17 mm for the second.

Work on `CN1C[C@@H](c2ccc(Br)cc2)[C@@]2(CCc3c([nH]c4ccccc34)C2=O)[C@]12C(=O)c1cccc3cccc2c13` yielded a zone of inhibition at 75 µg/mL of 18 mm.

These compounds were tested on Salmonella enterica subsp. enterica serovar Typhi str. CT18 (assay: Antimicrobial activity against Salmonella typhi at 25 ug/ml after 24 hrs by agar diffusion method). Conditions: read-out: IZ.
Format: functional
How it was run: as §1

Compared with `CN1C[C@@H](c2ccc([N+](=O)[O-])cc2)[C@@]2(CCc3c([nH]c4ccccc34)C2=O)[C@]12C(=O)Nc1ccccc12`, `COc1ccc([C@@H]2CN(C)[C@@]3(C(=O)Nc4ccccc43)[C@]23CCc2c([nH]c4ccccc24)C3=O)cc1` is higher in zone of inhibition at 25 µg/mL: 9 mm for the first, 12 mm for the second.

For `CN1C[C@@H](c2ccc(Br)cc2)[C@@]2(CCc3c([nH]c4ccccc34)C2=O)[C@]12C(=O)c1cccc3cccc2c13`, the zone of inhibition at 25 µg/mL was 9 mm.

These compounds were tested on Proteus vulgaris (assay: Antimicrobial activity against Proteus vulgaris at 50 ug/ml after 24 hrs by agar diffusion method). Conditions: read-out: IZ.
Format: functional
How it was run: as §2

`CN1C[C@@H](c2ccc([N+](=O)[O-])cc2)[C@@]2(CCc3c([nH]c4ccccc34)C2=O)[C@]12C(=O)Nc1ccccc12` and `COc1ccc([C@@H]2CN(C)[C@@]3(C(=O)Nc4ccccc43)[C@]23CCc2c([nH]c4ccccc24)C3=O)cc1` are the same in zone of inhibition at 50 µg/mL: 13 mm for the first, 13 mm for the second.

`CN1C[C@@H](c2ccc(Br)cc2)[C@@]2(CCc3c([nH]c4ccccc34)C2=O)[C@]12C(=O)c1cccc3cccc2c13` gave a zone of inhibition at 50 µg/mL of 16 mm.

What follows are compounds tested on Staphylococcus aureus (assay: Antimicrobial activity against Staphylococcus aureus at 50 ug/ml after 24 hrs by agar diffusion method). Conditions: read-out: IZ.
Format: functional
How it was run: as §2

First: CN1C[C@@H](c2ccc([N+](=O)[O-])cc2)[C@@]2(CCc3c([nH]c4ccccc34)C2=O)[C@]12C(=O)Nc1ccccc12
Second: COc1ccc([C@@H]2CN(C)[C@@]3(C(=O)Nc4ccccc43)[C@]23CCc2c([nH]c4ccccc24)C3=O)cc1
The zone of inhibition at 50 µg/mL of the first is lower: 11 mm for the first, 14 mm for the second.

`CN1C[C@@H](c2ccc(Br)cc2)[C@@]2(CCc3c([nH]c4ccccc34)C2=O)[C@]12C(=O)c1cccc3cccc2c13` was tested, and the zone of inhibition at 50 µg/mL was 14 mm.

The compounds below were run on Proteus mirabilis (assay: Antimicrobial activity against Proteus mirabilis at 25 ug/ml after 24 hrs by agar diffusion method). Conditions: read-out: IZ.
Format: functional
How it was run: as §2

Going from `CN1C[C@@H](c2ccc([N+](=O)[O-])cc2)[C@@]2(CCc3c([nH]c4ccccc34)C2=O)[C@]12C(=O)Nc1ccccc12` to `COc1ccc([C@@H]2CN(C)[C@@]3(C(=O)Nc4ccccc43)[C@]23CCc2c([nH]c4ccccc24)C3=O)cc1`, the zone of inhibition at 25 µg/mL falls from 12 mm to 9 mm.

In the case of `CN1C[C@@H](c2ccc(Br)cc2)[C@@]2(CCc3c([nH]c4ccccc34)C2=O)[C@]12C(=O)c1cccc3cccc2c13`, the zone of inhibition at 25 µg/mL is reported as 13 mm.

These compounds were tested on Proteus vulgaris (assay: Antimicrobial activity against Proteus vulgaris at 75 ug/ml after 24 hrs by agar diffusion method). Conditions: read-out: IZ.
Format: functional
How it was run: as §2

`CN1C[C@@H](c2ccc([N+](=O)[O-])cc2)[C@@]2(CCc3c([nH]c4ccccc34)C2=O)[C@]12C(=O)Nc1ccccc12` and `COc1ccc([C@@H]2CN(C)[C@@]3(C(=O)Nc4ccccc43)[C@]23CCc2c([nH]c4ccccc24)C3=O)cc1` are the same in zone of inhibition at 75 µg/mL: 18 mm for the first, 18 mm for the second.

Compound `CN1C[C@@H](c2ccc(Br)cc2)[C@@]2(CCc3c([nH]c4ccccc34)C2=O)[C@]12C(=O)c1cccc3cccc2c13` has a zone of inhibition at 75 µg/mL of 20 mm.

The compounds below were run on Staphylococcus aureus (assay: Antimicrobial activity against Staphylococcus aureus at 25 ug/ml after 24 hrs by agar diffusion method). Conditions: read-out: IZ.
Format: functional
How it was run: as §2

Compared with `CN1C[C@@H](c2ccc(Br)cc2)[C@@]2(CCc3c([nH]c4ccccc34)C2=O)[C@]12C(=O)c1cccc3cccc2c13`, `COc1ccc([C@@H]2CN(C)[C@@]3(C(=O)Nc4ccccc43)[C@]23CCc2c([nH]c4ccccc24)C3=O)cc1` is higher in zone of inhibition at 25 µg/mL: 11 mm for the first, 12 mm for the second.

Each compound was assayed on Salmonella enterica subsp. enterica serovar Typhi str. CT18 (assay: Antimicrobial activity against Salmonella typhi at 100 ug/ml after 24 hrs by agar diffusion method). Conditions: read-out: IZ.
Format: functional
How it was run: as §1

Compared with `CN1C[C@@H](c2ccc([N+](=O)[O-])cc2)[C@@]2(CCc3c([nH]c4ccccc34)C2=O)[C@]12C(=O)Nc1ccccc12`, `COc1ccc([C@@H]2CN(C)[C@@]3(C(=O)Nc4ccccc43)[C@]23CCc2c([nH]c4ccccc24)C3=O)cc1` is lower in zone of inhibition at 100 µg/mL: 22 mm for the first, 21 mm for the second.

With `CN1C[C@@H](c2ccc(Br)cc2)[C@@]2(CCc3c([nH]c4ccccc34)C2=O)[C@]12C(=O)c1cccc3cccc2c13` the zone of inhibition at 100 µg/mL was 30 mm.

These compounds were tested on Proteus mirabilis (assay: Antimicrobial activity against Proteus mirabilis at 50 ug/ml after 24 hrs by agar diffusion method). Conditions: read-out: IZ.
Format: functional
How it was run: as §2

`CN1C[C@@H](c2ccc([N+](=O)[O-])cc2)[C@@]2(CCc3c([nH]c4ccccc34)C2=O)[C@]12C(=O)Nc1ccccc12` and `COc1ccc([C@@H]2CN(C)[C@@]3(C(=O)Nc4ccccc43)[C@]23CCc2c([nH]c4ccccc24)C3=O)cc1` are the same in zone of inhibition at 50 µg/mL: 13 mm for the first, 13 mm for the second.

Work on `CN1C[C@@H](c2ccc(Br)cc2)[C@@]2(CCc3c([nH]c4ccccc34)C2=O)[C@]12C(=O)c1cccc3cccc2c13` yielded a zone of inhibition at 50 µg/mL of 15 mm.

What follows are compounds tested on Proteus mirabilis (assay: Antimicrobial activity against Proteus mirabilis at 75 ug/ml after 24 hrs by agar diffusion method). Conditions: read-out: IZ.
Format: functional
How it was run: as §2

`CN1C[C@@H](c2ccc([N+](=O)[O-])cc2)[C@@]2(CCc3c([nH]c4ccccc34)C2=O)[C@]12C(=O)Nc1ccccc12` and `COc1ccc([C@@H]2CN(C)[C@@]3(C(=O)Nc4ccccc43)[C@]23CCc2c([nH]c4ccccc24)C3=O)cc1` are the same in zone of inhibition at 75 µg/mL: 16 mm for the first, 16 mm for the second.

With `CN1C[C@@H](c2ccc(Br)cc2)[C@@]2(CCc3c([nH]c4ccccc34)C2=O)[C@]12C(=O)c1cccc3cccc2c13` the zone of inhibition at 75 µg/mL was 18 mm.

Each compound was assayed on Proteus mirabilis (assay: Antimicrobial activity against Proteus mirabilis at 100 ug/ml after 24 hrs by agar diffusion method). Conditions: read-out: IZ.
Format: functional
How it was run: as §2

Compared with `CN1C[C@@H](c2ccc([N+](=O)[O-])cc2)[C@@]2(CCc3c([nH]c4ccccc34)C2=O)[C@]12C(=O)Nc1ccccc12`, `COc1ccc([C@@H]2CN(C)[C@@]3(C(=O)Nc4ccccc43)[C@]23CCc2c([nH]c4ccccc24)C3=O)cc1` is higher in zone of inhibition at 100 µg/mL: 20 mm for the first, 21 mm for the second.

For `CN1C[C@@H](c2ccc(Br)cc2)[C@@]2(CCc3c([nH]c4ccccc34)C2=O)[C@]12C(=O)c1cccc3cccc2c13`, the zone of inhibition at 100 µg/mL was 22 mm.

The compounds below were run on Proteus vulgaris (assay: Antimicrobial activity against Proteus vulgaris at 25 ug/ml after 24 hrs by agar diffusion method). Conditions: read-out: IZ.
Format: functional
How it was run: as §2

Compared with `CN1C[C@@H](c2ccc([N+](=O)[O-])cc2)[C@@]2(CCc3c([nH]c4ccccc34)C2=O)[C@]12C(=O)Nc1ccccc12`, `COc1ccc([C@@H]2CN(C)[C@@]3(C(=O)Nc4ccccc43)[C@]23CCc2c([nH]c4ccccc24)C3=O)cc1` is higher in zone of inhibition at 25 µg/mL: 9 mm for the first, 11 mm for the second.

Compound `CN1C[C@@H](c2ccc(Br)cc2)[C@@]2(CCc3c([nH]c4ccccc34)C2=O)[C@]12C(=O)c1cccc3cccc2c13` has a zone of inhibition at 25 µg/mL of 12 mm.

The compounds below were run on Proteus vulgaris (assay: Antimicrobial activity against Proteus vulgaris at 100 ug/ml after 24 hrs by agar diffusion method). Conditions: read-out: IZ.
Format: functional
How it was run: as §2

Compared with `CN1C[C@@H](c2ccc([N+](=O)[O-])cc2)[C@@]2(CCc3c([nH]c4ccccc34)C2=O)[C@]12C(=O)Nc1ccccc12`, `COc1ccc([C@@H]2CN(C)[C@@]3(C(=O)Nc4ccccc43)[C@]23CCc2c([nH]c4ccccc24)C3=O)cc1` is lower in zone of inhibition at 100 µg/mL: 22 mm for the first, 20 mm for the second.

In the case of `CN1C[C@@H](c2ccc(Br)cc2)[C@@]2(CCc3c([nH]c4ccccc34)C2=O)[C@]12C(=O)c1cccc3cccc2c13`, the zone of inhibition at 100 µg/mL is reported as 22 mm.

The compounds below were run on Staphylococcus aureus (assay: Antimicrobial activity against Staphylococcus aureus at 100 ug/ml after 24 hrs by agar diffusion method). Conditions: read-out: IZ.
Format: functional
How it was run: as §2

`CN1C[C@@H](c2ccc([N+](=O)[O-])cc2)[C@@]2(CCc3c([nH]c4ccccc34)C2=O)[C@]12C(=O)Nc1ccccc12` and `COc1ccc([C@@H]2CN(C)[C@@]3(C(=O)Nc4ccccc43)[C@]23CCc2c([nH]c4ccccc24)C3=O)cc1` are the same in zone of inhibition at 100 µg/mL: 20 mm for the first, 20 mm for the second.

Work on `CN1C[C@@H](c2ccc(Br)cc2)[C@@]2(CCc3c([nH]c4ccccc34)C2=O)[C@]12C(=O)c1cccc3cccc2c13` yielded a zone of inhibition at 100 µg/mL of 22 mm.
